Assays:
[1] = test system: A549; assay: Cytotoxicity against human A549 cells assessed as reduction in cell growth after 72 hrs by MTT assay; details: A549, 72 h
[2] = test system: HT-29; assay: Cytotoxicity against human HT-29 cells assessed as reduction in cell growth after 72 hrs by MTT assay; details: HT-29, 72 h
[3] = Cytotoxicity against human PC3 cells assessed as reduction in cell growth after 72 hrs by MTT assay; format: functional, cell-based; details: PC-3, 72 h
Outline: (§1)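 Cells grown in MEM with 10% FBS were seeded at about 4 × 10³ cells/well and held 24 h at 37 °C in 5% CO₂. Compounds were then added and cells cultured 72 h. IC50 is the average of triplicate determinations.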

[4] = test system: MCF7; assay: Cytotoxicity against human MCF7 cells assessed as reduction in cell growth after 72 hrs by MTT assay; format: functional, cell-based; details: MCF7, 72 h; outline: as §1
[5] = target: T1, Receptor-type tyrosine-protein kinase FLT3 (Homo sapiens, UniProt P36888); assay: Inhibition of FLT3 (unknown origin) using poly (Glu, Tyr) 4:1 as substrate after 30 mins by HTRF assay
T1 sequence (P36888 whole entry): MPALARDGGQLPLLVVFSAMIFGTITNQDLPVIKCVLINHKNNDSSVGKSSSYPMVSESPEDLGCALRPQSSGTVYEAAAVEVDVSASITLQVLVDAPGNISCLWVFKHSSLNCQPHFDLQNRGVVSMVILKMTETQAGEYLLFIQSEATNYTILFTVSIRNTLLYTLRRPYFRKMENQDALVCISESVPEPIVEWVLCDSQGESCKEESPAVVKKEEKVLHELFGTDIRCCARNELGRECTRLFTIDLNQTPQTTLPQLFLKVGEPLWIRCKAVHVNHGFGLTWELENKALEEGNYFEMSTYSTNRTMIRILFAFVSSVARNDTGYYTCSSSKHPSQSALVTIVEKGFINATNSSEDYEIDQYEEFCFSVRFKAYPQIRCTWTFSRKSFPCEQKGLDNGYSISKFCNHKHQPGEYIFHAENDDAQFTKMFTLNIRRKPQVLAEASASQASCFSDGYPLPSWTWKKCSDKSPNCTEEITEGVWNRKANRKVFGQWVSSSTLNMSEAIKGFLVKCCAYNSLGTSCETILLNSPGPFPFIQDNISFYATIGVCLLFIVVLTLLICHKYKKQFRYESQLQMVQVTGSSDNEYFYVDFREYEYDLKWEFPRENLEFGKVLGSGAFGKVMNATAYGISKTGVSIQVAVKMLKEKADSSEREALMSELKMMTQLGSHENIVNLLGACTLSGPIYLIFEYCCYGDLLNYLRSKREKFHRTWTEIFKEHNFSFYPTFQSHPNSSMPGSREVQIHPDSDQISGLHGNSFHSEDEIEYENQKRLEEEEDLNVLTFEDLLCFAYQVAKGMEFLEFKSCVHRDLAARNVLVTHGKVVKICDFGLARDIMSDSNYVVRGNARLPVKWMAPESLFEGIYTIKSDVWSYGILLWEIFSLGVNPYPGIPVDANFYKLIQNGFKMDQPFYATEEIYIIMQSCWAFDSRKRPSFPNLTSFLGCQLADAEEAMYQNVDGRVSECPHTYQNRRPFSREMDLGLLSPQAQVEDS
Outline: (§2)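 HTRF tyrosine-kinase assay with purified enzyme on preloaded poly(Glu,Tyr) 4:1 substrate (20 μg/mL). ATP was added from a 10 mM solution in HEPES buffer (50 mM, pH 7.0, with Mg²⁺, Mn²⁺, DTT, 0.1% NaN₃), and compounds in 1% DMSO.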

[6] = target: Vascular endothelial growth factor receptor 2 (Homo sapiens, UniProt P35968); assay: Inhibition of KDR (unknown origin) using poly (Glu, Tyr) 4:1 as substrate after 30 mins by HTRF assay; outline: as §2
Sequence of Vascular endothelial growth factor receptor 2 (P35968 whole entry): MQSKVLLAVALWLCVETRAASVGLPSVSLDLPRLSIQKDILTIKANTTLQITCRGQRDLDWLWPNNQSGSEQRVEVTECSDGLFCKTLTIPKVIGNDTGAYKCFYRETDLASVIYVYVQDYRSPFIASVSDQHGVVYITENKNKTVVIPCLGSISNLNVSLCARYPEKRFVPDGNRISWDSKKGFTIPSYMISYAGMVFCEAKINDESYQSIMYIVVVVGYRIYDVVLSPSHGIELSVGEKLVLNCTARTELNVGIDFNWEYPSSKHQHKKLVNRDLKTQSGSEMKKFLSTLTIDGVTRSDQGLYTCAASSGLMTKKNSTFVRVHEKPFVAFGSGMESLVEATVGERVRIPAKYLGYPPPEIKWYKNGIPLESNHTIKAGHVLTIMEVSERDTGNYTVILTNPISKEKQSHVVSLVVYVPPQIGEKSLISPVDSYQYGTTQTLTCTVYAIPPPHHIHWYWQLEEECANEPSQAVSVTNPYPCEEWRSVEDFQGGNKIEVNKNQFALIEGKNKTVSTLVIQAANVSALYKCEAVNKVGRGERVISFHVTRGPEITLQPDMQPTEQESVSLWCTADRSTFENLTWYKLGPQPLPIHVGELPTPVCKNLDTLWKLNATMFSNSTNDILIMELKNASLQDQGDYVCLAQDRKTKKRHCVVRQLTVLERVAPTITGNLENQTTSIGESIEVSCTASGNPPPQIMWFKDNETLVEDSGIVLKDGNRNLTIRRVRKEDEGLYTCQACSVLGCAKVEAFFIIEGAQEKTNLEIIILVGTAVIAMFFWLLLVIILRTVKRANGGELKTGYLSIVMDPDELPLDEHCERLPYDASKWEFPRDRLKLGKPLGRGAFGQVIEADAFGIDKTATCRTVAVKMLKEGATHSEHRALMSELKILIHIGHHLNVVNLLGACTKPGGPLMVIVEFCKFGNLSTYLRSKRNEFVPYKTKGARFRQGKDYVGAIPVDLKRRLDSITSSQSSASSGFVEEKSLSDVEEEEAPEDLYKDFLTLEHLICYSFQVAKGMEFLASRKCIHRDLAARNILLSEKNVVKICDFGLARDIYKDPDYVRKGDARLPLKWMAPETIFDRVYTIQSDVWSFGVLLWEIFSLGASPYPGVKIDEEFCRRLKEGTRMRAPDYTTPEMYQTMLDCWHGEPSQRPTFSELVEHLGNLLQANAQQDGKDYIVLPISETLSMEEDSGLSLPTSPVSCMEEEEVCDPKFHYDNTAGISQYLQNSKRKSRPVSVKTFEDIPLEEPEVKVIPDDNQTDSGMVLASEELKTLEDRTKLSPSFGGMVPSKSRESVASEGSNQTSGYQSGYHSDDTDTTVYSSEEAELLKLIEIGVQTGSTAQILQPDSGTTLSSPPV

[7] = target: Mast/stem cell growth factor receptor Kit (Homo sapiens, UniProt P10721); assay: Inhibition of cKit (unknown origin) using poly (Glu, Tyr) 4:1 as substrate after 30 mins by HTRF assay; outline: as §2
Sequence of Mast/stem cell growth factor receptor Kit (P10721 whole entry): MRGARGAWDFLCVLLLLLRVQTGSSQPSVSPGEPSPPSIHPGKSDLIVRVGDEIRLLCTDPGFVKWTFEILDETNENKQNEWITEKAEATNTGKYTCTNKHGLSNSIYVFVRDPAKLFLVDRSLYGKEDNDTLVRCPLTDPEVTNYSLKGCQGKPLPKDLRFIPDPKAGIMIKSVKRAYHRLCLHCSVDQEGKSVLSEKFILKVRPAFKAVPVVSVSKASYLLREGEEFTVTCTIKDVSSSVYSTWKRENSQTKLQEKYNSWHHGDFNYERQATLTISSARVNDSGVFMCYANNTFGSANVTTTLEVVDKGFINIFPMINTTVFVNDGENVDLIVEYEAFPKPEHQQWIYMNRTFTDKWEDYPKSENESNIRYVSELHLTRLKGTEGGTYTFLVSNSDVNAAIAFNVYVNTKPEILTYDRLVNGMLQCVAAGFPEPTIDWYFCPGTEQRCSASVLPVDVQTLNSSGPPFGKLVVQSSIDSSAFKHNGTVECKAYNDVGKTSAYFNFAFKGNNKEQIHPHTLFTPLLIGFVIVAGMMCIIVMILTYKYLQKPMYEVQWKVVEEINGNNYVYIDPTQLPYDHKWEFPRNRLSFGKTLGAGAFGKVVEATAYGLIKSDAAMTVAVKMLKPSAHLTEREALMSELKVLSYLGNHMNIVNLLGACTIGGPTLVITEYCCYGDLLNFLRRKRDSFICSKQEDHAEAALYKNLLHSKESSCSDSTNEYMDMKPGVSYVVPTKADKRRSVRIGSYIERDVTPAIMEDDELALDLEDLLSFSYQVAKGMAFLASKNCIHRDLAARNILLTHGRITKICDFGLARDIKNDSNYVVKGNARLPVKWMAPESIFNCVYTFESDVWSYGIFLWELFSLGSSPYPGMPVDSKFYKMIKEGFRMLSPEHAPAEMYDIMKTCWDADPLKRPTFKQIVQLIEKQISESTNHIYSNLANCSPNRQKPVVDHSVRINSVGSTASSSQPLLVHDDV

[8] = target: Platelet-derived growth factor receptor beta (Homo sapiens, UniProt P09619); assay: Inhibition of PDGFRbeta (unknown origin) using poly (Glu, Tyr) 4:1 as substrate after 30 mins by HTRF assay; outline: as §2
Sequence of Platelet-derived growth factor receptor beta (P09619 whole entry): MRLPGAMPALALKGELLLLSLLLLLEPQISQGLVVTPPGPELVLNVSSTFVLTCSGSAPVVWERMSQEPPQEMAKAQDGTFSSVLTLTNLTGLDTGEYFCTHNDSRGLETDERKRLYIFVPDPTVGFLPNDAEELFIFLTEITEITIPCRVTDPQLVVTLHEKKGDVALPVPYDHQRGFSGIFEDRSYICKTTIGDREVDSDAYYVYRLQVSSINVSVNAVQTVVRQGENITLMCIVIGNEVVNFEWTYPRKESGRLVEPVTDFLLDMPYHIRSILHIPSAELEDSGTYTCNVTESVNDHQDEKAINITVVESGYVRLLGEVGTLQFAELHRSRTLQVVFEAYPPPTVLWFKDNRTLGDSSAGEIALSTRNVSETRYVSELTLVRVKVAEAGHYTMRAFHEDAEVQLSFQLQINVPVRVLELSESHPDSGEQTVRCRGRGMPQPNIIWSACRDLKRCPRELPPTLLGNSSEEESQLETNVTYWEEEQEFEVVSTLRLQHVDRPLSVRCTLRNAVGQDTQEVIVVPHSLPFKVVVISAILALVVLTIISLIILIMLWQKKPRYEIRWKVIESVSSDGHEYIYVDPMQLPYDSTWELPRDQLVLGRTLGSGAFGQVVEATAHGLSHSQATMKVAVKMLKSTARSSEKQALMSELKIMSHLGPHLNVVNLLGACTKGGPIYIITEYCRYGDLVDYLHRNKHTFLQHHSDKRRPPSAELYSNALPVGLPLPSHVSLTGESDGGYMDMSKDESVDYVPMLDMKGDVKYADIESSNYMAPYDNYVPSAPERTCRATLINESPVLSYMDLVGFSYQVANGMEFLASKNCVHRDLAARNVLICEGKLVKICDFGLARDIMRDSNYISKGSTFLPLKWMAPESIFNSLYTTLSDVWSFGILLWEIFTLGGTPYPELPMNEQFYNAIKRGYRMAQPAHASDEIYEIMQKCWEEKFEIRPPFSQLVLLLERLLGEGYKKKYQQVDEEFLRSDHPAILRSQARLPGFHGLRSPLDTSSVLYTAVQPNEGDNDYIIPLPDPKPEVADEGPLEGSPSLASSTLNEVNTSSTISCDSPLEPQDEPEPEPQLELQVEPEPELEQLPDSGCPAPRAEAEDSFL

[9] = target: Hepatocyte growth factor receptor (Homo sapiens, UniProt P08581); assay: Inhibition of cMet (unknown origin) using poly (Glu, Tyr) 4:1 as substrate after 30 mins by HTRF assay
Sequence of Hepatocyte growth factor receptor (P08581 whole entry): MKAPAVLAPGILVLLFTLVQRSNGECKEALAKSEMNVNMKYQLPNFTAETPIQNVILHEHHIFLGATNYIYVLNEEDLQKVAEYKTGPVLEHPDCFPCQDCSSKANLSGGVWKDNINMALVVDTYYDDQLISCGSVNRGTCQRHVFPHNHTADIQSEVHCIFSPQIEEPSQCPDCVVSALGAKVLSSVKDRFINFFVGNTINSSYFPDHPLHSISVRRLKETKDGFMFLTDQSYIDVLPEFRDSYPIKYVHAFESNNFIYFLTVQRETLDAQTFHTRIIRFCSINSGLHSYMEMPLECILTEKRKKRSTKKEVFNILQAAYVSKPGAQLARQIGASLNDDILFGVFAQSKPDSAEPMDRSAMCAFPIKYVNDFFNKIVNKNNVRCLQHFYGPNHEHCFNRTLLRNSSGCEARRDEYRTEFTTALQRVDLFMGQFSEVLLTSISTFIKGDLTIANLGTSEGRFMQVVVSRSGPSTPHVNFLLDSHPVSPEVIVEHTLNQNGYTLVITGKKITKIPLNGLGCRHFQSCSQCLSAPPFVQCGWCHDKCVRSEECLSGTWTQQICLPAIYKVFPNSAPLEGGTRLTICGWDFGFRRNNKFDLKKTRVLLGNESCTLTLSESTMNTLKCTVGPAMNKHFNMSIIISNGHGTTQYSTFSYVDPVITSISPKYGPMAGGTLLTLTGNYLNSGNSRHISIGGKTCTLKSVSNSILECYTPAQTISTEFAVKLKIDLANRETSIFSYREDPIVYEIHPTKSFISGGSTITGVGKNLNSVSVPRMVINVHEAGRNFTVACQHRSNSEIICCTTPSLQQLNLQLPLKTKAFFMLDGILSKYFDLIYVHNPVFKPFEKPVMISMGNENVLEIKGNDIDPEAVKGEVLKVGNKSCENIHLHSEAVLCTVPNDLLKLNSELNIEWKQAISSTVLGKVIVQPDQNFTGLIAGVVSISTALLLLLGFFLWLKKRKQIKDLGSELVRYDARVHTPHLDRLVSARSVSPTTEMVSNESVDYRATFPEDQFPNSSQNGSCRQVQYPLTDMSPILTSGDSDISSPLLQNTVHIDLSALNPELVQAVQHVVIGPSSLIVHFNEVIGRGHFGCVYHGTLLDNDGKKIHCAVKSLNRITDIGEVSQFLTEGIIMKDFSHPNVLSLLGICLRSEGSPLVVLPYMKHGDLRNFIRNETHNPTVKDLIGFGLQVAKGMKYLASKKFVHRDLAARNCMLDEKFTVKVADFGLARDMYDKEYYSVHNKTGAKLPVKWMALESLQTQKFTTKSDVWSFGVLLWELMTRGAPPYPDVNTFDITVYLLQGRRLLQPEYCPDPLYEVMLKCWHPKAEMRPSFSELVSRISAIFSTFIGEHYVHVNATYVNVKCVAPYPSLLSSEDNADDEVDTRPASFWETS

Molecule `Cc1c(C(=O)Nc2ccc(Oc3ccnc4[nH]ccc34)c(F)c2)nnn1-c1ccc(F)c(Cl)c1` has an IC50 [1] of 0.73 µM and an IC50 [2] of 1.06 µM.
`O=C(Nc1ccc(Oc2ccnc3[nH]ccc23)c(F)c1)c1nnn(-c2ccc(Cl)c(C(F)(F)F)c2)c1C(F)(F)F` gave an IC50 [1] of 1.29 µM and an IC50 [2] of 1.05 µM.
For `Cc1c(C(=O)Nc2ccc(Oc3ccnc4[nH]ccc34)c(F)c2)nnn1-c1ccc(Cl)c(C(F)(F)F)c1`, the IC50 [1] was 2.37 µM and the IC50 [2] was 1.12 µM.
Work on `O=C(Nc1ccc(Oc2ccnc3[nH]ccc23)c(F)c1)c1nnn(-c2ccc(F)c(Cl)c2)c1C(F)(F)F` yielded an IC50 [1] of 0.82 µM and an IC50 [2] of 0.63 µM.
Work on `O=C(Nc1ccc(Oc2ccnc3[nH]ccc23)c(F)c1)c1nnn(-c2ccccc2F)c1C(F)(F)F` yielded an IC50 [3] of 2.13 µM, an IC50 [1] of 0.19 µM and an IC50 [4] of 0.28 µM. For the same molecule, the IC50 [2] was 0.073 µM.
`Cc1c(C(=O)Nc2ccc(Oc3ccnc4[nH]ccc34)c(F)c2)nnn1-c1ccc(F)cc1` gave an IC50 [3] of 4.35 µM, an IC50 [1] of 0.15 µM and an IC50 [4] of 0.17 µM. The IC50 [2] was 0.12 µM.
Molecule `O=C(Nc1ccc(Oc2ccnc3[nH]ccc23)c(F)c1)c1nnn(-c2ccccc2)c1C(F)(F)F` has an IC50 [3] of 2.32 µM, an IC50 [1] of 0.22 µM and an IC50 [4] of 1.15 µM. It also gave an IC50 [2] of 0.091 µM.
`O=C(Nc1ccc(Oc2ccnc3[nH]ccc23)cc1)c1nnn(-c2ccc(F)c(F)c2)c1C(F)(F)F` showed an IC50 [3] of 7.31 µM, an IC50 [1] of 0.79 µM and an IC50 [4] of 0.69 µM. The IC50 [2] was 0.52 µM.
With `Cc1c(C(=O)Nc2ccc(Oc3ccnc4[nH]ccc34)c(F)c2)nnn1-c1ccc(F)c(F)c1` the IC50 [3] was 6.54 µM, the IC50 [1] was 0.57 µM and the IC50 [4] was 0.82 µM. It also gave an IC50 [2] of 0.61 µM.
Work on `COc1ccc(-n2nnc(C(=O)Nc3ccc(Oc4ccnc5[nH]ccc45)cc3)c2C(F)(F)F)cc1` yielded an IC50 [3] of 4.85 µM, an IC50 [1] of 0.46 µM and an IC50 [4] of 0.58 µM. For the same molecule, the IC50 [2] was 0.29 µM.
In the case of `Cc1c(C(=O)Nc2ccc(Oc3ccnc4[nH]ccc34)c(F)c2)nnn1-c1ccccc1F`, the IC50 [3] is reported as 3.24 µM, the IC50 [1] is reported as 0.39 µM and the IC50 [4] is reported as 0.42 µM. It also gave an IC50 [2] of 0.18 µM.
`Cc1c(C(=O)Nc2ccc(Oc3ccnc4[nH]ccc34)c(F)c2)nnn1-c1ccccc1` showed an IC50 [3] of 2.34 µM, an IC50 [1] of 0.36 µM and an IC50 [4] of 0.35 µM. The IC50 [2] was 0.29 µM.
Molecule `O=C(Nc1ccc(Oc2ccnc3[nH]ccc23)cc1)c1nnn(-c2ccc(F)cc2)c1C(F)(F)F` has an IC50 [3] of 2.83 µM, an IC50 [1] of 0.18 µM and an IC50 [4] of 0.21 µM. It also gave an IC50 [2] of 0.093 µM.
In the case of `O=C(Nc1ccc(Oc2ccnc3[nH]ccc23)c(F)c1)c1nnn(-c2ccc(F)c(F)c2)c1C(F)(F)F`, the IC50 [3] is reported as 2.48 µM, the IC50 [1] is reported as 0.35 µM and the IC50 [4] is reported as 0.59 µM. It also gave an IC50 [2] of 0.32 µM.
For `O=C(Nc1ccc(Oc2ccnc3[nH]ccc23)cc1)c1nnn(-c2ccccc2F)c1C(F)(F)F`, the IC50 [3] was 3.69 µM, the IC50 [1] was 0.21 µM and the IC50 [4] was 0.29 µM. It also gave an IC50 [2] of 0.12 µM.
`COc1ccc(-n2nnc(C(=O)Nc3ccc(Oc4ccnc5[nH]ccc45)cc3)c2C)cc1` showed an IC50 [1] of 2.42 µM and an IC50 [2] of 1.16 µM.
Molecule `Cc1c(C(=O)Nc2ccc(Oc3ccnc4[nH]ccc34)cc2)nnn1-c1ccc(F)cc1` has an IC50 [3] of 3.45 µM, an IC50 [1] of 0.22 µM and an IC50 [4] of 0.39 µM. The IC50 [2] was 0.18 µM.
In the case of `O=C(Nc1ccc(Oc2ccnc3[nH]ccc23)cc1)c1nnn(-c2ccc(F)c(Cl)c2)c1C(F)(F)F`, the IC50 [1] is reported as 1.12 µM and the IC50 [2] is reported as 1.02 µM.
In the case of `O=C(Nc1ccc(Oc2ccnc3[nH]ccc23)cc1)c1nnn(-c2ccccc2)c1C(F)(F)F`, the IC50 [3] is reported as 3.57 µM, the IC50 [1] is reported as 0.29 µM and the IC50 [4] is reported as 0.26 µM. It also gave an IC50 [2] of 0.19 µM.
`Cc1c(C(=O)Nc2ccc(Oc3ccnc4[nH]ccc34)cc2)nnn1-c1ccc(F)c(F)c1` showed an IC50 [1] of 2.26 µM and an IC50 [2] of 1.07 µM.
Molecule `O=C(Nc1ccc(Oc2ccnc3[nH]ccc23)cc1)c1nnn(-c2ccc(Cl)c(C(F)(F)F)c2)c1C(F)(F)F` has an IC50 [1] of 2.34 µM and an IC50 [2] of 1.53 µM.
Molecule `COc1ccc(-n2nnc(C(=O)Nc3ccc(Oc4ccnc5[nH]ccc45)c(F)c3)c2C(F)(F)F)cc1` has an IC50 [3] of 1.85 µM, an IC50 [1] of 0.36 µM and an IC50 [4] of 0.51 µM. For the same molecule, the IC50 [2] was 0.29 µM.
`O=C(Nc1ccc(Oc2ccnc3[nH]ccc23)c(F)c1)c1nnn(-c2ccc(F)cc2)c1C(F)(F)F` showed an IC50 [3] of 1.52 µM, an IC50 [5] of 0.00206 µM and an IC50 [6] of 0.0862 µM. The IC50 [1] was 0.082 µM, the IC50 [4] was 0.11 µM and the IC50 [7] was 0.325 µM. The IC50 [8] was 0.00457 µM, the IC50 [9] was 0.00168 µM and the IC50 [2] was 0.029 µM.
`Cc1c(C(=O)Nc2ccc(Oc3ccnc4[nH]ccc34)cc2)nnn1-c1ccc(F)c(Cl)c1` gave an IC50 [3] of 12.6 µM, an IC50 [1] of 0.98 µM and an IC50 [4] of 6.31 µM. For the same molecule, the IC50 [2] was 2.18 µM.
Work on `Cc1c(C(=O)Nc2ccc(Oc3ccnc4[nH]ccc34)cc2)nnn1-c1ccccc1` yielded an IC50 [3] of 7.26 µM, an IC50 [1] of 0.42 µM and an IC50 [4] of 0.32 µM. For the same molecule, the IC50 [2] was 0.35 µM.
Work on `Cc1c(C(=O)Nc2ccc(Oc3ccnc4[nH]ccc34)cc2)nnn1-c1ccccc1F` yielded an IC50 [3] of 3.45 µM, an IC50 [1] of 0.32 µM and an IC50 [4] of 0.28 µM. It also gave an IC50 [2] of 0.36 µM.
`Cc1c(C(=O)Nc2ccc(Oc3ccnc4[nH]ccc34)cc2)nnn1-c1ccc(Cl)c(C(F)(F)F)c1` gave an IC50 [3] of 10.9 µM, an IC50 [1] of 2.83 µM and an IC50 [4] of 8.41 µM. The IC50 [2] was 3.29 µM.
`COc1ccc(-n2nnc(C(=O)Nc3ccc(Oc4ccnc5[nH]ccc45)c(F)c3)c2C)cc1` gave an IC50 [1] of 0.71 µM and an IC50 [2] of 0.59 µM.

Reference: ChEMBL document CHEMBL3774303, “Discovery of novel pyrrolo[2,3-b]pyridine derivatives bearing 1,2,3-triazole moiety as c-Met kinase inhibitors” (Bioorg Med Chem Lett, 2016)
